Experimental data published in ChEMBL document CHEMBL1123671, “1-Aryl-2-(aminomethyl)cyclopropanecarboxylic acid derivatives. A new series of potential antidepressants” (J Med Chem, 1987).

Tested on: Mus musculus
Test: Potentiation of 5-hydroxytryptophan-induced head twitch in mice after oral administration
Assay type: functional
Conditions: not given

Point of comparison: CN(C)CCCN1c2ccccc2CCc2ccccc21 [IMIPRAMINE], ED50 60 mg/kg. Against it:
- CCOC(=O)[C@@]1(c2ccccc2)CC1CN.Cl (stereo partly specified) — within 1.5-fold, 73 mg/kg
- CCN(CC)C(=O)[C@]1(c2ccccc2)C[C@@H]1CN.Cl [1R,2S-MILNACIPRAN HYDROCHLORIDE] — higher, > 100 mg/kg
- Cc1ccc([C@]2(C(=O)OC(C)C)CC2CN)cc1.Cl (stereo partly specified) — 1.7-fold higher, 100 mg/kg

Tested on: not listed separately
Test: Ability to kill 50% of the animals after 24h, when administered perorally
Assay type: ADME, organism-based
Conditions: mouse, in vivo, po

Point of comparison: CCN(CC)C(=O)[C@]1(c2ccccc2)C[C@@H]1CN.Cl [1R,2S-MILNACIPRAN HYDROCHLORIDE], LD50 at 24 h 562 mg/kg. Against it:
- CCOC(=O)[C@@]1(c2ccccc2)CC1CN(C)CCO.O=C(O)/C=C/C(=O)O (stereo partly specified) — higher, > 1000 mg/kg
- CCOC(=O)[C@@]1(c2ccc(OC)cc2)CC1CN(C)C.Cl (stereo partly specified) — the same, 562 mg/kg
- CCOC(=O)[C@@]1(c2ccc(F)cc2)CC1CN(C)C.Cl (stereo partly specified) — the same, 562 mg/kg
- CCOC(=O)[C@@]1(c2ccccc2)CC1CNC.Cl (stereo partly specified) — the same, 562 mg/kg
- CCCN(CCC)C(=O)[C@@]1(c2ccccc2)CC1CN.O=C(O)C(=O)O (stereo partly specified) — 5.6-fold lower, 100 mg/kg
- CCOC(=O)[C@@]1(c2ccccc2)CC1CNCc1ccccc1.Cl (stereo partly specified) — 1.8-fold lower, 316 mg/kg
- C=CCOC(=O)[C@@]1(c2ccccc2)CC1CN(C)C.O=C(O)/C=C/C(=O)O (stereo partly specified) — 1.8-fold higher, 1000 mg/kg
- CCOC(=O)[C@@]1(c2ccccc2)CC1CN(CCO)CCO.O=C(O)/C=C\C(=O)O (stereo partly specified) — higher, > 1000 mg/kg
- CCOC(=O)[C@@]1(c2ccccc2)CC1CN(C(C)C)C(C)C.O=C(O)/C=C\C(=O)O (stereo partly specified) — within 1.5-fold, 750 mg/kg
- CCCCN(C)CC1C[C@@]1(C(=O)OCC)c1ccccc1.Cl (stereo partly specified) — 2.2-fold lower, 255 mg/kg
- CCOC(=O)[C@@]1(c2ccccc2)CC1CN(C)C.Cl (stereo partly specified) — higher, > 1000 mg/kg
- CCOC(=O)[C@@]1(c2ccccc2)CC1CN.Cl (stereo partly specified) — 1.8-fold lower, 316 mg/kg
- CCOC(=O)[C@@]1(c2ccccc2)CC1CN1CCCC1.Cl (stereo partly specified) — the same, 562 mg/kg
- Cc1ccc([C@]2(C(=O)OC(C)C)CC2CN)cc1.Cl (stereo partly specified) — 1.8-fold higher, 1000 mg/kg
- CC(C)OC(=O)[C@@]1(c2ccccc2)CC1CN(C)C.Cl (stereo partly specified) — within 1.5-fold, 422 mg/kg
- COC(=O)[C@@]1(c2ccccc2)CC1CN(C)C.Cl (stereo partly specified) — within 1.5-fold, 750 mg/kg

Species: Mus musculus
Test: % increase of the diameter of the test pupil (% mydriasis) in comparison with that of the control pupil.
Assay type: functional, organism-based
Conditions: not given
How it was run: (§1)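 One drop (0.1 mL) of a 1% aqueous solution instilled into the left eye of 10 mice; right eye as untreated control. Both pupil diameters measured by ocular micrometer; mean mydriasis given as percent increase of test pupil diameter over control pupil.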

With CCOC(=O)[C@@]1(c2ccccc2)CC1CN(CCO)CCO.O=C(O)/C=C\C(=O)O (stereo partly specified) the Mydriasis was “Not significant”.
For CCN(CC)C(=O)[C@]1(c2ccccc2)C[C@@H]1CN.Cl [1R,2S-MILNACIPRAN HYDROCHLORIDE], the Mydriasis was “Not significant”.
In the case of Cc1ccc([C@]2(C(=O)OC(C)C)CC2CN)cc1.Cl (stereo partly specified), the Mydriasis is reported as “Not significant”.

Tested on: Mus musculus
Test: Ability to kill 50% of the animals (administered orally), after sublethal dose of yohimbine (25 mg/Kg) when given subcutaneously.
Assay type: functional
Conditions: not given

Point of comparison: CCOC(=O)[C@@]1(c2ccccc2)CC1CN(C(C)C)C(C)C.O=C(O)/C=C\C(=O)O (stereo partly specified), ED50 70 mg/kg. Against it:
- CCOC(=O)[C@@]1(c2ccccc2)CC1CN(C)CCO.O=C(O)/C=C/C(=O)O (stereo partly specified) — within 1.5-fold, 56 mg/kg
- CCOC(=O)[C@@]1(c2ccc(OC)cc2)CC1CN(C)C.Cl (stereo partly specified) — not separable, > 30 mg/kg
- CCOC(=O)[C@@]1(c2ccc(F)cc2)CC1CN(C)C.Cl (stereo partly specified) — 5.8-fold lower, 12 mg/kg
- CCOC(=O)[C@@]1(c2ccccc2)CC1CNC.Cl (stereo partly specified) — 2.3-fold lower, 30 mg/kg
- CCCN(CCC)C(=O)[C@@]1(c2ccccc2)CC1CN.O=C(O)C(=O)O (stereo partly specified) — 7.8-fold lower, 9 mg/kg
- CCOC(=O)[C@@]1(c2ccccc2)CC1CNCc1ccccc1.Cl (stereo partly specified) — not separable, > 30 mg/kg
- C=CCOC(=O)[C@@]1(c2ccccc2)CC1CN(C)C.O=C(O)/C=C/C(=O)O (stereo partly specified) — 4.4-fold lower, 16 mg/kg
- CCOC(=O)[C@@]1(c2ccccc2)CC1CN(CCO)CCO.O=C(O)/C=C\C(=O)O (stereo partly specified) — higher, > 100 mg/kg
- CCCCN(C)CC1C[C@@]1(C(=O)OCC)c1ccccc1.Cl (stereo partly specified) — 2.6-fold lower, 27 mg/kg
- CCOC(=O)[C@@]1(c2ccccc2)CC1CN(C)C.Cl (stereo partly specified) — 7-fold lower, 10 mg/kg
- CN(C)CCCN1c2ccccc2CCc2ccccc21 [IMIPRAMINE] — 10-fold lower, 7 mg/kg
- CCOC(=O)[C@@]1(c2ccccc2)CC1CN.Cl (stereo partly specified) — within 1.5-fold, 100 mg/kg
- CCN(CC)C(=O)[C@]1(c2ccccc2)C[C@@H]1CN.Cl [1R,2S-MILNACIPRAN HYDROCHLORIDE] — higher, > 100 mg/kg
- CCOC(=O)[C@@]1(c2ccccc2)CC1CN1CCCC1.Cl (stereo partly specified) — higher, > 100 mg/kg
- Cc1ccc([C@]2(C(=O)OC(C)C)CC2CN)cc1.Cl (stereo partly specified) — 2.3-fold lower, 30 mg/kg
- CC(C)OC(=O)[C@@]1(c2ccccc2)CC1CN(C)C.Cl (stereo partly specified) — 3.9-fold lower, 18 mg/kg
- COC(=O)[C@@]1(c2ccccc2)CC1CN(C)C.Cl (stereo partly specified) — 2.4-fold lower, 29 mg/kg

Species: Mus musculus
Test: Percent increase of the diameter of the test pupil (% mydriasis) in comparison with that of the control pupil.
Assay type: functional
Conditions: not given
How it was run: as §1

Point of comparison: COC(=O)[C@@]1(c2ccccc2)CC1CN(C)C.Cl (stereo partly specified), Mydriasis 60%. Against it:
- CCOC(=O)[C@@]1(c2ccccc2)CC1CN(C)CCO.O=C(O)/C=C/C(=O)O (stereo partly specified) — lower, 23%
- CCOC(=O)[C@@]1(c2ccc(OC)cc2)CC1CN(C)C.Cl (stereo partly specified) — lower, 38%
- CCOC(=O)[C@@]1(c2ccc(F)cc2)CC1CN(C)C.Cl (stereo partly specified) — higher, 76%
- CCOC(=O)[C@@]1(c2ccccc2)CC1CNC.Cl (stereo partly specified) — higher, 62%
- CCCN(CCC)C(=O)[C@@]1(c2ccccc2)CC1CN.O=C(O)C(=O)O (stereo partly specified) — lower, 27%
- CCOC(=O)[C@@]1(c2ccccc2)CC1CNCc1ccccc1.Cl (stereo partly specified) — lower, 16%
- C=CCOC(=O)[C@@]1(c2ccccc2)CC1CN(C)C.O=C(O)/C=C/C(=O)O (stereo partly specified) — lower, 44%
- CCOC(=O)[C@@]1(c2ccccc2)CC1CN(C(C)C)C(C)C.O=C(O)/C=C\C(=O)O (stereo partly specified) — lower, 49%
- CCCCN(C)CC1C[C@@]1(C(=O)OCC)c1ccccc1.Cl (stereo partly specified) — higher, 61%
- CCOC(=O)[C@@]1(c2ccccc2)CC1CN(C)C.Cl (stereo partly specified) — lower, 40%
- CN(C)CCCN1c2ccccc2CCc2ccccc21 [IMIPRAMINE] — higher, 61%
- CCOC(=O)[C@@]1(c2ccccc2)CC1CN.Cl (stereo partly specified) — lower, 33%
- CCOC(=O)[C@@]1(c2ccccc2)CC1CN1CCCC1.Cl (stereo partly specified) — lower, 53%
- CC(C)OC(=O)[C@@]1(c2ccccc2)CC1CN(C)C.Cl (stereo partly specified) — higher, 73%

Tested on: Mus musculus
Test: Antagonism of tetrabenazine-induced ptosis in mice was evaluated after oral administration
Assay type: functional
Conditions: not given
How it was run: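 Mice dosed orally at various doses (highest 30 mg/kg) 30 min before tetrabenazine 40 mg/kg ip. Blepharoptosis scored 0–2 thirty minutes after tetrabenazine. Group score sums expressed as percentage.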

Point of comparison: COC(=O)[C@@]1(c2ccccc2)CC1CN(C)C.Cl (stereo partly specified), ED50 30 mg/kg. Against it:
- CCOC(=O)[C@@]1(c2ccc(F)cc2)CC1CN(C)C.Cl (stereo partly specified) — 3.8-fold lower, 8 mg/kg
- CCCN(CCC)C(=O)[C@@]1(c2ccccc2)CC1CN.O=C(O)C(=O)O (stereo partly specified) — 5.5-fold lower, 5.5 mg/kg
- CCOC(=O)[C@@]1(c2ccccc2)CC1CN(C)C.Cl (stereo partly specified) — 21-fold lower, 1.4 mg/kg
- CN(C)CCCN1c2ccccc2CCc2ccccc21 [IMIPRAMINE] — 6-fold lower, 5 mg/kg
- CCOC(=O)[C@@]1(c2ccccc2)CC1CN.Cl (stereo partly specified) — the same, 30 mg/kg
- CCN(CC)C(=O)[C@]1(c2ccccc2)C[C@@H]1CN.Cl [1R,2S-MILNACIPRAN HYDROCHLORIDE] — higher, > 30 mg/kg
- Cc1ccc([C@]2(C(=O)OC(C)C)CC2CN)cc1.Cl (stereo partly specified) — 1.8-fold lower, 17 mg/kg
- CC(C)OC(=O)[C@@]1(c2ccccc2)CC1CN(C)C.Cl (stereo partly specified) — 4.3-fold lower, 7 mg/kg
